Laboratory results reported in ChEMBL document CHEMBL5537199, “Discovery and SAR Study of Boronic Acid-Based Selective PDE3B Inhibitors from a Novel DNA-Encoded Library” (J Med Chem, 2024).
pIC50: −log10 of the molar value.

How the values were obtained:
[1] = Selectivity ratio of inhibition for PDE3A (M1 to Q1141 residues) (unknown origin) by IMAP assay to inhibition for PDE3B (M1 to E1112 residues) (unknown origin) by IMAP assay
[2] = Selectivity ratio of inhibition for PDE3A (M1 to Q1141 residues) (unknown origin) by RF-MS assay to inhibition for PDE3B (M1 to E1112 residues) (unknown origin) by RF-MS assay
[3] = target: cGMP-inhibited 3',5'-cyclic phosphodiesterase 3B (Homo sapiens, UniProt Q13370); experiment: Inhibition of full-length PDE3B (M1 to E1112 residues) (unknown origin) using FAM-cAMP as substrate incubated for 120 mins by TR-FRET IMAP assay
Chain of cGMP-inhibited 3',5'-cyclic phosphodiesterase 3B (Q13370 whole entry, the tested form may be a part): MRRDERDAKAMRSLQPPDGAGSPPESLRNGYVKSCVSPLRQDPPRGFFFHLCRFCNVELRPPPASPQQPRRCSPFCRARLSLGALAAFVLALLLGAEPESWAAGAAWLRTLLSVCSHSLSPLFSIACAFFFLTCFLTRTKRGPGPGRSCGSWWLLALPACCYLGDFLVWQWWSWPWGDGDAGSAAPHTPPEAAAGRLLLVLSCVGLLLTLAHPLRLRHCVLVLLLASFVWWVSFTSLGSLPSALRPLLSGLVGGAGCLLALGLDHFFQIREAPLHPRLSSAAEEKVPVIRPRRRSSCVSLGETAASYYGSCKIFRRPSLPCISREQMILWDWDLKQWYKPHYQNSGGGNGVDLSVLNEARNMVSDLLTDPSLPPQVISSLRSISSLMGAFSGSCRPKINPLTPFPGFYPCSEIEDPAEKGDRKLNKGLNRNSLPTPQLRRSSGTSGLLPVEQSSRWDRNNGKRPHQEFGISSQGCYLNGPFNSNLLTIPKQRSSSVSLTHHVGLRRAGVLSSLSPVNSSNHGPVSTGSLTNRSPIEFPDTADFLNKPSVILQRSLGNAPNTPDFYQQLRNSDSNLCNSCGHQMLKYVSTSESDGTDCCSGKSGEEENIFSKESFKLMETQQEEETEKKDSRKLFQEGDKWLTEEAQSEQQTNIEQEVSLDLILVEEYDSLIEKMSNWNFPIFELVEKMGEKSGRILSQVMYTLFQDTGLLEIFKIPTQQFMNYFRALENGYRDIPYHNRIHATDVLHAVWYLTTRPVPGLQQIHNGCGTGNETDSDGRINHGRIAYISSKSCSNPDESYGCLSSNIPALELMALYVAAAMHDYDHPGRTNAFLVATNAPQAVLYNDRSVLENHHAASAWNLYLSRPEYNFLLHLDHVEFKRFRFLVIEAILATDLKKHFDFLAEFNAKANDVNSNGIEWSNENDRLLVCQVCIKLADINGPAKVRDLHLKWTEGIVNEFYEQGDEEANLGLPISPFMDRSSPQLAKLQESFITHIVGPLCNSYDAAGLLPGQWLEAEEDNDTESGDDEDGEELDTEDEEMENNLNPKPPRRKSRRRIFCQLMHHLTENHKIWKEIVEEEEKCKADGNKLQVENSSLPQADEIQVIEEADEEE
Method in brief: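 Buffer 50 mM Tris-HCl pH 7.5, 8.3 mM MgCl2, 1.7 mM EGTA, 0.05% BSA. Compounds run as a concentration curve with a top final concentration of 100 μM. DMSO and 10 μM trequinsin served as controls. Terbium TR-FRET ratio read at 520:490 nm.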

[4] = target: cGMP-inhibited 3',5'-cyclic phosphodiesterase 3A (Homo sapiens, UniProt Q14432); experiment: Inhibition of PDE3A (M1 to Q1141 residues) (unknown origin) using FAM-cAMP as substrate incubated for 45 mins by TR-FRET IMAP assay
Chain of cGMP-inhibited 3',5'-cyclic phosphodiesterase 3A (Q14432 whole entry, the tested form may be a part): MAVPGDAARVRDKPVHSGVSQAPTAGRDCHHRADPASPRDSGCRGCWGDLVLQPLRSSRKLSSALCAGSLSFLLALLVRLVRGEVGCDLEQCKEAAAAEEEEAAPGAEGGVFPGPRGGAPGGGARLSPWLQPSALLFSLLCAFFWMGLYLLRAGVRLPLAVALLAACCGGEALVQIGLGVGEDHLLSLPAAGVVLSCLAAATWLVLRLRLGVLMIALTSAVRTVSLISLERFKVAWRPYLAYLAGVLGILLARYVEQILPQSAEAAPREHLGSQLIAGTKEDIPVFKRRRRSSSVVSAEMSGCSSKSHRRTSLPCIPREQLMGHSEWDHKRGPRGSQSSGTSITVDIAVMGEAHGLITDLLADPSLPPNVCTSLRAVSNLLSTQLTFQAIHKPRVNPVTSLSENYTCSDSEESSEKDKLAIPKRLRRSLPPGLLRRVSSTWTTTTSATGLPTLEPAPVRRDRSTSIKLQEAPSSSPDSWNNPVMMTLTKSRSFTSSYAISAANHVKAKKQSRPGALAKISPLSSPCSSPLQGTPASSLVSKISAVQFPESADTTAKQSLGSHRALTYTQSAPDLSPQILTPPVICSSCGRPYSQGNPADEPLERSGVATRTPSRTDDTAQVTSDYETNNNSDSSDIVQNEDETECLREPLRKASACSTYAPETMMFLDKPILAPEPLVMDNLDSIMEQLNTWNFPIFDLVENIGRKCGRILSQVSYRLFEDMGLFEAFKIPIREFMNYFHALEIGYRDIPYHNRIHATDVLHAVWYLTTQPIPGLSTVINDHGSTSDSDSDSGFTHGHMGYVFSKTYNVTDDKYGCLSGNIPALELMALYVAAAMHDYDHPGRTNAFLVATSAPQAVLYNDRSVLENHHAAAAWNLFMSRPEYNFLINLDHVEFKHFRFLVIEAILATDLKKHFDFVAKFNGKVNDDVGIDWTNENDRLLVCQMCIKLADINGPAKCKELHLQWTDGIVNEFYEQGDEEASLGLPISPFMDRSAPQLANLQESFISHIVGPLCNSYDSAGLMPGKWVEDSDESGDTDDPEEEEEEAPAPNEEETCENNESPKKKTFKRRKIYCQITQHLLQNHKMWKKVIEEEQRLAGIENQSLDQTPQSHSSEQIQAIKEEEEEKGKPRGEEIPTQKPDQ
Method in brief: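 Full-length PDE3A at 1.6 nM with 50 nM FAM-cAMP, 45 min reaction. Buffer 50 mM Tris-HCl pH 7.5, 8.3 mM MgCl2, 1.7 mM EGTA, 0.05% BSA. Compounds run as a concentration curve with a top final concentration of 100 μM. DMSO and 10 μM trequinsin served as controls. TR-FRET read at Ex 337 nm, Em 520/490 nm.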

Selectivity ratio [1]	Selectivity ratio [2]	pIC50 [3]	pIC50 [4]	SMILES
> 190	50	6.30	< 4.00	COC[C@H](NC(=O)c1cc(NC(=O)c2cc(OC)c3ccc(OC)cc3n2)cc(B(O)O)c1)C(C)C
15	42	6.00	4.80	COc1ccc2c(OC)cc(C(=O)Nc3cc(B(O)O)cc(C(=O)NC(C)C)c3)nc2c1
14	25	5.70	4.60	COc1ccc2c(OC)cc(C(=O)Nc3cc(B(O)O)cc(C(=O)NCC(C)OC)c3)nc2c1 (stereo unspecified)
23	63	5.70	4.30	COc1ccc2c(OC)cc(C(=O)Nc3cc(B(O)O)cc(C(=O)N(C)C)c3)nc2c1
2.6	6.6	6.10	5.70	CNC(=O)[C@H](NC(=O)c1cc(NC(=O)c2cc(C)cc(C)c2OC)cc(B(O)O)c1)C1CCCCC1
0.8	1	4.40	4.50	CCNC(=O)N1CCCCC(NC(=O)c2cc(O)cc(NC(=O)c3cc(C)cc(C)c3OC)c2)C1 (stereo unspecified)
0.8	0.9	6.00	6.10	CNC(=O)[C@@H](NC(=O)c1cc(NC(=O)c2cc(OC)c3cc(OC)ccc3n2)cc(B(O)O)c1)C1CCCCC1
17	75	6.70	5.50	COc1ccc2c(OC)cc(C(=O)Nc3cc(B(O)O)cc(C(=O)N4CC(OC5CC5)C4)c3)nc2c1
12	26	7.10	6.00	CNC(=O)[C@@H](NC(=O)c1cc(NC(=O)c2cc(OC)c3ccc(OC)cc3n2)cc(B(O)O)c1)C1CCCCC1
3.3	4.7	4.60	4.10	CNC(=O)[C@H](NC(=O)c1cc(NC(=O)C(C)Oc2c(C)cccc2C)cc(B(O)O)c1)C1CCCCC1 (stereo partly specified)
0.7	0.6	6.70	6.90	CNC(=O)[C@@H](NC(=O)c1cc(NC(=O)c2ccc3ncccc3n2)cc(B(O)O)c1)C1CCCCC1
0.8	1.2	4.70	4.80	CNC(=O)[C@@H](NC(=O)c1cc(NC(=O)c2cc(C)c3c(=O)[nH]c(=O)[nH]c3n2)cc(B(O)O)c1)C1CCCCC1
14	56	5.80	4.60	COc1ccc2c(OC)cc(C(=O)Nc3cc(B(O)O)cc(C(=O)NCC(C)C)c3)nc2c1
0.7	0.9	4.70	4.90	CNC(=O)[C@@H](NC(=O)c1cc(NC(=O)c2cnc3ccccc3c2)cc(B(O)O)c1)C1CCCCC1
1	2	5.50	5.50	CNC(=O)[C@@H](NC(=O)c1cc(NC(=O)c2cc3ccccc3cn2)cc(B(O)O)c1)C1CCCCC1
0.7	1	6.20	6.30	CNC(=O)[C@@H](NC(=O)c1cc(NC(=O)c2ccc3cccnc3n2)cc(B(O)O)c1)C1CCCCC1
24	26	6.00	4.60	CNC(=O)[C@@H](C)NC(=O)c1cc(NC(=O)c2cc(OC)c3ccc(OC)cc3n2)cc(B(O)O)c1
43	97	6.50	4.90	COc1ccc2c(OC)cc(C(=O)Nc3cc(B(O)O)cc(C(=O)N4Cc5ccncc5C4)c3)nc2c1
3.4	6.3	6.50	6.00	CNC(=O)[C@@H](NC(=O)c1cc(NC(=O)c2cc(C)cc(C)c2OC)cc(B(O)O)c1)C1CCCCC1
1	1.6	4.30	4.30	CNC(=O)[C@H](NC(=O)c1cc(NC(=O)c2cc(OC)ccn2)cc(B(O)O)c1)C1CCCCC1
1.4	4.2	5.00	4.90	COc1ccc2c(OC)cc(C(=O)Nc3cccc(B(O)O)c3)nc2c1
0.8	0.8	4.50	4.50	CNC(=O)[C@H](NC(=O)c1cc(NC(=O)c2nc(C)ncc2OC)cc(B(O)O)c1)C1CCCCC1
0.3	0.4	5.30	5.80	CNC(=O)[C@@H](NC(=O)c1cc(NC(=O)c2ccc3ccccc3c2)cc(B(O)O)c1)C1CCCCC1

Selectivity ratio [1]	Selectivity ratio [2]	pIC50 [3]	pIC50 [4]	SMILES
0.7	1	8.20	8.30	CNC(=O)[C@@H](NC(=O)c1cc(NC(=O)c2cc(F)cc3nccnc23)cc(B(O)O)c1)C1CCCCC1
–	–	–	4.20	COc1ccc2c(OC)cc(C(=O)Nc3cc(B(O)O)cc(C(=O)N[C@@H]4CCCOC4)c3)nc2c1
3.3	7	5.80	5.20	CNC(=O)[C@H](NC(=O)c1cc(NC(=O)c2cc(Cl)cc3c2OCC(=O)N3)cc(B(O)O)c1)C1CCCCC1
1.3	1.8	4.50	4.40	CNC(=O)[C@@H](NC(=O)c1cc(NC(=O)c2ccc3cc(OC)ccc3c2)cc(B(O)O)c1)C1CCCCC1
0.5	0.7	6.50	6.80	CNC(=O)[C@@H](NC(=O)c1cc(NC(=O)c2ccc3ccncc3n2)cc(B(O)O)c1)C1CCCCC1
1.2	1	6.00	5.90	CNC(=O)[C@@H](NC(=O)c1cc(NC(=O)c2ccc3cc(OC)ccc3n2)cc(B(O)O)c1)C1CCCCC1
8.5	16	5.70	4.80	COc1ccc2c(OC)cc(C(=O)Nc3cc(B(O)O)cc(C(=O)N[C@@H](C(N)=O)C(C)C)c3)nc2c1
46	46	6.10	4.50	COc1ccc2c(OC)cc(C(=O)Nc3cc(B(O)O)cc(C(=O)N4CCCC4)c3)nc2c1
37	78	6.50	5.00	CNC(=O)[C@H](NC(=O)c1cc(NC(=O)c2cc(OC)c3ccc(OC)cc3n2)cc(B(O)O)c1)C1CCCCC1
> 51	45	5.70	< 4.00	COc1ccc2c(OC)cc(C(=O)Nc3cc(B(O)O)cc(C(N)=O)c3)nc2c1
> 44	> 107	5.70	< 4.00	CNC(=O)c1cc(NC(=O)c2cc(OC)c3ccc(OC)cc3n2)cc(B(O)O)c1
21	62	6.20	4.80	COc1ccc2c(OC)cc(C(=O)Nc3cc(B(O)O)cc(C(=O)N(C)Cc4ccccc4)c3)nc2c1
0.5	0.5	7.30	7.70	CNC(=O)[C@@H](NC(=O)c1cc(NC(=O)c2ccc3ccccc3n2)cc(B(O)O)c1)C1CCCCC1
0.4	–	6.20	6.60	CNC(=O)[C@@H](NC(=O)c1cc(NC(=O)c2cc3c(c(OC)c2)OCC(=O)N3)cc(B(O)O)c1)C1CCCCC1
–	–	< 4.00	< 4.00	COc1ccc2c(OC)cc(C(=O)N(C)c3cc(B(O)O)cc(C(=O)NC(C)C)c3)nc2c1
> 52	> 177	5.70	< 4.00	COC(=O)c1cc(NC(=O)c2cc(OC)c3ccc(OC)cc3n2)cc(B(O)O)c1
2	2.7	6.70	6.40	CNC(=O)[C@@H](NC(=O)c1cc(NC(=O)c2nccc3ccccc23)cc(B(O)O)c1)C1CCCCC1
3	5	5.60	5.10	COc1ccc2c(OC)cc(C(=O)Nc3cc(B(O)O)cc(C(=O)O)c3)nc2c1
1.6	2.3	6.80	6.60	CNC(=O)[C@@H](NC(=O)c1cc(NC(=O)c2cc(OC)c3ccccc3n2)cc(B(O)O)c1)C1CCCCC1
1	1.9	5.00	4.90	CNC(=O)[C@@H](NC(=O)c1cc(NC(=O)c2ccc3ccc(OC)cc3c2)cc(B(O)O)c1)C1CCCCC1
15	30	6.50	5.30	COc1ccc2c(OC)cc(C(=O)Nc3cc(B(O)O)cc(C(=O)N[C@H](C(N)=O)C(C)C)c3)nc2c1
–	–	–	4.50	COc1ccc2c(OC)cc(C(=O)Nc3cc(B(O)O)cc(C(=O)N[C@H]4CCCOC4)c3)nc2c1
